These results are taken from ChEMBL document CHEMBL6087409, “Synthesis of α-fluorocinnamate derivatives as novel cathepsin S inhibitors with in vitro antiproliferative activity against pancreatic cancer cells” (Bioorg Med Chem, 2024).

The source made the active and inactive calls. The rule behind the calls is not given here.

Series [1] in a line: Inhibition of recombinant SARS-CoV-2 main protease using Dabcyl-KTSAVLQSGFRKME-Edans as substrate assessed as reduction in proteolytic activity preincubated for 10 mins followed by substrate addition and measured after 10 mins by FRET-based enzymatic cleavage assay. Also noted: species or system Severe acute respiratory syndrome coronavirus 2.
The subject of series [2] is Human coronavirus OC43. Briefly: Antiviral activity against HCoV-OC43 infected in human HCT-8 cells preincubated with cell for 1 hrs followed by viral infection and measured after 72 hrs by focus forming reduction assay. Conditions: Betacoronavirus 1, HCT-8. The class given is functional, organism-based.
The subject of series [3] is Severe acute respiratory syndrome coronavirus 2. In words: Inhibition of recombinant SARS-CoV-2 main protease using Dabcyl-KTSAVLQSGFRKME-Edans as substrate assessed as reduction in proteolytic activity at 20 uM preincubated for 10 mins followed by substrate addition and measured after 10 mins by FRET-based enzymatic cleavage assay relative to control. The conditions noted are these: time 20.0 min. The gist of the method: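 Recombinant SARS-CoV-2 Mpro at 50 nM final, with 25 µM final substrate and 20 µM final compound, in 20 mM Tris pH 7.5, 0.1 mM EDTA, 1 mM DTT, 200 mM NaCl. Substrate cleavage was followed at 25 °C as rising Edans fluorescence (ex 335/em 493 nm) after release of the Dabcyl quencher.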

Series [4] in a line: Thiol reactivity of compound in phosphate buffer with N-acetyl cysteine at pH 7.4 assessed as micheal adduct formation by measuring conversion rate measured after 24 hrs by HPLC-MS analysis. The class given is physicochemical. Conditions: pH 7.4, 24 h.
The nature of series [5]: Thiol reactivity of compound in phosphate buffer with N-acetyl cysteine at pH 7.4 assessed as micheal adduct formation by measuring conversion rate measured after 1 hrs by HPLC-MS analysis. The class given is physicochemical. The conditions noted are these: pH 7.4, 1 h. The method, boiled down: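 Compound with 1.1 equiv N-acetylcysteine in PBS pH 7.4 containing 10% ACN, stirred 1 h at 37 °C. The mixture was concentrated under reduced pressure, and consumption of starting material and adduct formation were followed by HPLC-MS.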

In series [6] the target is Procathepsin L (Homo sapiens) (UniProt P07711). In words: Inhibition of human cathepsin L using Z-phe-Arg-AMC as substrate at 20 uM by FRET-based enzymatic cleavage assay relative to control.
Chain of Procathepsin L (Homo sapiens) (P07711 114-333 limits assumed): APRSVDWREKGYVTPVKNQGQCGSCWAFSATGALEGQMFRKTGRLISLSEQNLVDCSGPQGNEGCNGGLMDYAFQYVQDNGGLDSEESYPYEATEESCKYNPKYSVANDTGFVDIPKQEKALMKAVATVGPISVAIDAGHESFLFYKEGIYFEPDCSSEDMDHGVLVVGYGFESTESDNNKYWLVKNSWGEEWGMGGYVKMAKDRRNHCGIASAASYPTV
For series [7], the system named is BXPC-3. In words: Cytotoxicity against human BXPC-3 cells assessed as inhibition of cell growth incubated for 5 days by MTS assay. The conditions noted are these: BXPC-3, 120 h. (Formazan colour is commonly taken as a measure of viable cells.)
For series [8], the target named is Cathepsin B (Homo sapiens) (UniProt P07858). In words: Inhibition of human cathepsin B using Z-phe-Arg-AMC as substrate at 20 uM by FRET-based enzymatic cleavage assay relative to control.
The subject of series [9] is CAPAN-1. In words: Cytotoxicity against human CAPAN-1 cells assessed as inhibition of cell growth incubated for 5 days by MTS assay. Conditions: CAPAN-1, 120 h.
A short description of series [10]: Thiol reactivity of compound in phosphate buffer with N-acetyl cysteine at pH 7.4 assessed as micheal adduct formation measured after 24 hrs by 19F-NMR spectroscopic analysis. The class given is physicochemical. Conditions: pH 7.4, 24 h.

As a reminder, the IC50 is the concentration that gives 50% inhibition. In general, EC50 refers to the concentration at which the effect is half-maximal. Lower therefore signals an effect from little substance. For orientation: inhibition means the change of the read-out against control, counted positive when it falls. With `CCOC(=O)/C=C/c1ccc(NC(=O)[C@H](Cc2ccccc2)NC(=O)OCc2c[nH]c3ccccc23)cc1`, the IC50 in [1] is 12.4 µM. Also, a half-maximal response in series [2] (EC50) required 9.14 µM. For the same compound, the inhibition in [3] came to 60%.

In the case of `CCOC(=O)/C=C/c1ccc(NC(=O)[C@H](Cc2ccccc2)NC(=O)OCc2ccccc2)cc1`, in [3], the inhibition stood at 40%. Besides, in series [4], the Activity came to 70%.

As for `CCOC(=O)/C(F)=C/c1ccc(NC(=O)[C@H](Cc2ccccc2)NC(=O)OCc2c[nH]c3ccccc23)cc1`, the Activity in series [5] is ~ 80%. Besides, the figures for the inhibition in series [6] and in [8] were 29% and 20%, respectively. The IC50 in series [7] was 5.79 µM; in series [9], 20.8 µM.

For `CCOC(=O)/C(F)=C/c1ccc(NC(=O)[C@H](Cc2ccccc2)NC(=O)OCc2ccccc2)cc1`, the inhibition result in series [6] was “inactive”. Further, the IC50 worked out at 25.9 µM in series [7] and 40.6 µM in [9].

With `CCOC(=O)/C(F)=C/c1ccc(N)cc1`, the result in [10] was Active.

Turning to `CCOC(=O)/C(F)=C/c1ccc(NC(=O)[C@H](Cc2ccccc2)NC(=O)c2cc3ccccc3[nH]2)cc1`, the inhibition entry in [6] is “inactive”. Moreover, the IC50 stood at 14.1 µM in series [7] and 28.3 µM in series [9].
